Test results reported in ChEMBL document CHEMBL1629686, “Substrate selectivity and a novel role in inhibitor discrimination by residue 237 in the KPC-2 beta-lactamase” (Antimicrob Agents Chemother, 2010).
Converted amounts (≈) assume the structure as drawn.

Experiments:
Escherichia coli [1] = experiment: Antimicrobial activity against Escherichia coli DH10B harboring plasmid pBR322-catI carrying beta-lactamase KPC-2 by agar dilution method in presence of beta-lactamase inhibitor Sulbactam; assay type: functional; details: K-12 DH10B
Escherichia coli [2] = experiment: Antimicrobial activity against Escherichia coli DH10B harboring plasmid pBC SK(+) carrying wild type beta-lactamase KPC-2 by agar dilution method in presence of beta-lactamase inhibitor clavulanic acid; assay type: functional; details: K-12 DH10B
In short: (§1)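 LB agar dilution MICs by CLSI criteria, applied with a Steers replicator. […] Hosts were E. coli DH10B carrying pBC SK(+) with wild-type blaKPC-2 or a position 237 variant.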

Escherichia coli [3] = experiment: Antimicrobial activity against Escherichia coli DH10B harboring beta-lactamase KPC-2 T237G mutant by agar dilution method in presence of beta-lactamase inhibitor Sulbactam; assay type: functional; details: K-12 DH10B; in short: as §1
Escherichia coli [4] = experiment: Antimicrobial activity against Escherichia coli DH10B harboring beta-lactamase KPC-2 T237I mutant by agar dilution method in presence of beta-lactamase inhibitor clavulanic acid; assay type: functional; details: K-12 DH10B; in short: as §1
Escherichia coli [5] = experiment: Antimicrobial activity against Escherichia coli DH10B harboring beta-lactamase KPC-2 T237M mutant by agar dilution method in presence of beta-lactamase inhibitor Sulbactam; assay type: functional; details: K-12 DH10B; in short: as §1
Escherichia coli [6] = experiment: Antimicrobial activity against Escherichia coli DH10B harboring beta-lactamase KPC-2 T237V mutant by agar dilution method in presence of beta-lactamase inhibitor clavulanic acid; assay type: functional; details: K-12 DH10B; in short: as §1
Escherichia coli [7] = experiment: Antimicrobial activity against Escherichia coli DH10B harboring beta-lactamase KPC-2 T237V mutant by agar dilution method in presence of beta-lactamase inhibitor Sulbactam; assay type: functional; details: K-12 DH10B; in short: as §1
Escherichia coli [8] = experiment: Antimicrobial activity against Escherichia coli DH10B harboring beta-lactamase KPC-2 T237F mutant by agar dilution method in presence of beta-lactamase inhibitor Sulbactam; assay type: functional; details: K-12 DH10B; in short: as §1
Escherichia coli [9] = experiment: Antimicrobial activity against Escherichia coli DH10B harboring beta-lactamase KPC-2 T237W mutant by agar dilution method in presence of beta-lactamase inhibitor clavulanic acid; assay type: functional; details: K-12 DH10B
In short: (§2)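 LB agar dilution MICs per CLSI criteria, inoculated with a Steers replicator. […] Strains: E. coli DH10B alone, DH10B carrying empty pBC SK(+), or DH10B carrying pBC SK(+)-blaKPC-2 position 237 variants made by site-saturation mutagenesis and confirmed by sequencing. Plasmid selection used 20 mg/liter chloramphenicol.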

Escherichia coli [10] = experiment: Antimicrobial activity against Escherichia coli DH10B harboring beta-lactamase KPC-2 T237W mutant by agar dilution method in presence of beta-lactamase inhibitor Sulbactam; assay type: functional; details: K-12 DH10B; in short: as §1
Escherichia coli [11] = experiment: Antimicrobial activity against Escherichia coli DH10B harboring beta-lactamase KPC-2 T237Y mutant by agar dilution method in presence of beta-lactamase inhibitor Sulbactam; assay type: functional; details: K-12 DH10B; in short: as §1
Escherichia coli [12] = experiment: Antimicrobial activity against Escherichia coli DH10B harboring beta-lactamase KPC-2 T237C mutant by agar dilution method in presence of beta-lactamase inhibitor Sulbactam; assay type: functional; details: K-12 DH10B; in short: as §2
Escherichia coli [13] = experiment: Antimicrobial activity against Escherichia coli DH10B harboring beta-lactamase KPC-2 T237N mutant by agar dilution method in presence of beta-lactamase inhibitor Sulbactam; assay type: functional; details: K-12 DH10B; in short: as §1
Escherichia coli [14] = experiment: Antimicrobial activity against Escherichia coli DH10B harboring beta-lactamase KPC-2 T237P mutant by agar dilution method in presence of beta-lactamase inhibitor clavulanic acid; assay type: functional; details: K-12 DH10B; in short: as §2
Escherichia coli [15] = experiment: Antimicrobial activity against Escherichia coli DH10B harboring beta-lactamase KPC-2 T237P mutant by agar dilution method in presence of beta-lactamase inhibitor Sulbactam; assay type: functional; details: K-12 DH10B; in short: as §2
Escherichia coli [16] = experiment: Antimicrobial activity against Escherichia coli DH10B harboring beta-lactamase KPC-2 T237Q mutant by agar dilution method in presence of beta-lactamase inhibitor clavulanic acid; assay type: functional; details: K-12 DH10B; in short: as §1
Escherichia coli [17] = experiment: Antimicrobial activity against Escherichia coli DH10B harboring beta-lactamase KPC-2 T237S mutant by agar dilution method in presence of beta-lactamase inhibitor Sulbactam; assay type: functional; details: K-12 DH10B; in short: as §1
Escherichia coli [18] = experiment: Antimicrobial activity against Escherichia coli DH10B harboring beta-lactamase KPC-2 T237R mutant by agar dilution method in presence of beta-lactamase inhibitor Sulbactam; assay type: functional; details: K-12 DH10B; in short: as §2
Escherichia coli [19] = experiment: Antimicrobial activity against Escherichia coli DH10B harboring plasmid […] by agar dilution method in presence of beta-lactamase inhibitor Sulbactam; assay type: functional; details: K-12 DH10B; in short: as §2
Klebsiella pneumoniae [20] = experiment: microbe, parasite or virus in culture; details: 1534
Klebsiella pneumoniae [21] = experiment: Activity of Klebsiella pneumoniae 1534 beta-lactamase KPC-2 T237A mutant by spectrophotometric analysis
In short: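 Purified KPC-2 variant enzymes (periplasmic lysate from E. coli, preparative isoelectric focusing). Hydrolysis followed by diode-array spectrophotometry in 10 mM PBS, pH 7.4, room temperature. Enzyme at 10 nM with substrate in molar excess for pseudo-first-order conditions. Vmax and Km came from a nonlinear least-squares Michaelis-Menten fit.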

Escherichia coli [22] = experiment: Antimicrobial activity against Escherichia coli DH10B harboring beta-lactamase KPC-2 T237V mutant by agar dilution method in presence of beta-lactamase inhibitor Tazobactam; assay type: functional; details: K-12 DH10B
In short: (§3)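 LB agar dilution MICs by CLSI criteria, inoculated with a Steers replicator. […] Strains were E. coli DH10B with or without pBC SK(+) carrying wild-type blaKPC-2 or a position 237 variant.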

Escherichia coli [23] = experiment: Antimicrobial activity against Escherichia coli DH10B harboring beta-lactamase KPC-2 T237F mutant by agar dilution method in presence of beta-lactamase inhibitor Tazobactam; assay type: functional; details: K-12 DH10B; in short: as §3
Escherichia coli [24] = experiment: Antimicrobial activity against Escherichia coli DH10B harboring beta-lactamase KPC-2 T237W mutant by agar dilution method in presence of beta-lactamase inhibitor Tazobactam; assay type: functional; details: K-12 DH10B; in short: as §3
Escherichia coli [25] = experiment: Antimicrobial activity against Escherichia coli DH10B harboring beta-lactamase KPC-2 T237Q mutant by agar dilution method in presence of beta-lactamase inhibitor Tazobactam; assay type: functional; details: K-12 DH10B; in short: as §3
Escherichia coli [26] = experiment: Antimicrobial activity against Escherichia coli DH10B harboring beta-lactamase KPC-2 T237D mutant by agar dilution method in presence of beta-lactamase inhibitor Tazobactam; assay type: functional; details: K-12 DH10B; in short: as §3
Escherichia coli [27] = experiment: Antimicrobial activity against Escherichia coli DH10B harboring beta-lactamase KPC-2 T237H mutant by agar dilution method in presence of beta-lactamase inhibitor Tazobactam; assay type: functional; details: K-12 DH10B; in short: as §3
Escherichia coli [28] = experiment: Antimicrobial activity against Escherichia coli DH10B harboring beta-lactamase KPC-2 T237K mutant by agar dilution method in presence of beta-lactamase inhibitor Tazobactam; assay type: functional; details: K-12 DH10B; in short: as §3
Escherichia coli [29] = experiment: Antimicrobial activity against Escherichia coli DH10B harboring plasmid […] by agar dilution method in presence of beta-lactamase inhibitor Tazobactam; assay type: functional; details: K-12 DH10B
In short: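 LB agar dilution MIC following CLSI criteria, inoculated with a Steers replicator. Tested as piperacillin-tazobactam at a fixed 8:1 ratio.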

**Q.** What does the source list for `CC1(C)S[C@@H]2[C@H](NC(=O)[C@H](N)c3ccccc3)C(=O)N2[C@H]1C(=O)O` [AMPICILLIN]?
**A.** MIC (Escherichia coli [1]): 512 µg/mL; MIC (Escherichia coli [2]): 4 µg/mL; MIC (Escherichia coli [3]): 16 µg/mL; MIC (Escherichia coli [4]): 8 µg/mL; MIC (Escherichia coli [5]): 16 µg/mL; MIC (Escherichia coli [6]): 8 µg/mL; MIC (Escherichia coli [7]): 32 µg/mL; MIC (Escherichia coli [8]): 8 µg/mL; MIC (Escherichia coli [9]): 1 µg/mL; MIC (Escherichia coli [10]): 8 µg/mL; MIC (Escherichia coli [11]): 8 µg/mL; MIC (Escherichia coli [12]): 1 µg/mL; MIC (Escherichia coli [13]): 8 µg/mL; MIC (Escherichia coli [14]): 1 µg/mL; MIC (Escherichia coli [15]): 1 µg/mL; MIC (Escherichia coli [16]): 8 µg/mL; MIC (Escherichia coli [17]): 128 µg/mL; MIC (Escherichia coli [18]): 1 µg/mL; MIC (Escherichia coli [19]): 1 µg/mL; MIC (Klebsiella pneumoniae [20]): 32 µg/mL (≈ 91.6 µM)

**Q.** For `CCN1CCN(C(=O)N[C@@H](C(=O)N[C@@H]2C(=O)N3[C@@H]2SC(C)(C)[C@@H]3C(=O)O)c2ccccc2)C(=O)C1=O` [PIPERACILLIN], which Km (Klebsiella pneumoniae [21]) is on record?
**A.** The Km was 12 µM.

**Q.** What about the kcat (Klebsiella pneumoniae [21]) of the same compound?
**A.** The kcat was 42 s⁻¹.

**Q.** And the MIC (Escherichia coli [22])?
**A.** The MIC was 2 µg/mL.

**Q.** What about the MIC (Escherichia coli [23]) of the same compound?
**A.** Its MIC is 0.5 µg/mL.

**Q.** And the MIC (Escherichia coli [24])?
**A.** Its MIC is 1 µg/mL.

**Q.** And the MIC (Escherichia coli [25])?
**A.** Its MIC is 4 µg/mL.

**Q.** And the MIC (Escherichia coli [26])?
**A.** Its MIC is 1 µg/mL.

**Q.** And the MIC (Escherichia coli [27])?
**A.** Its MIC is 1 µg/mL.

**Q.** And the MIC (Escherichia coli [28])?
**A.** Its MIC is 0.5 µg/mL.

**Q.** And the MIC (Escherichia coli [29])?
**A.** The MIC was 0.5 µg/mL.
